Screening data from PubChem BioAssay.
Jurkat NFkB inh = lowers PMA/ionomycin-induced NF-kB signal in Jurkat cells | inhibition, % at 4 µM | PMA/ionomycin-induced NF-kB luciferase reporter, luminescence | 330,000 compounds, 0.53% hits; in the data active means inhibition above about 50%
MPTP inh = inhibitors of mitochondrial permeability transition pore | inhibition, % at 10 µM | isolated mouse mitochondria, Ca2+ swelling absorbance, 30 min | 360,000 compounds, 1.4% hits | AID 602449;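 active means inhibition of 50% or more, scaled per plate between neutral and stimulator controls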;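 further: 0% = DMSO wells given calcium and 100% = 1 mM EGTA wells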
aDG glyco up = alpha-DG glycosylation activation; Pro5-aDG cells, alpha-DG glycosylation AlphaScreen (IIH6); 0% Pro5, 100% B10-LARGE cell signal; activation, % at 10 µM; 360,000 compounds, 0.22% hits;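 active means activation of at least 8% versus controls, or a plate z-score of at least 8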;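 further: Pro5 are CHO cells carrying HIG-tagged alpha-DG that lacks glycosylation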
NR2E3 ag-1 = activates human NR2E3 receptor. Q9Y5X4. inhibition of corepressor binding, % at 3.98 µM. AID 602229. 360,000 compounds, 0.35% hits. CHO-S Gal4-NCOR/VP16-NR2E3 two-hybrid, luciferase;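 active means inhibition above the mean of all tested compounds plus 3 SD, cut at about 70% in these data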;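 further: 0% = DMSO with NR2E3 transfected cells and 100% = cells lacking NR2E3 construct; higher means lower luciferase signal from less NR2E3 corepressor binding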
Target sequence (Q9Y5X4 whole entry, looked up, the tested form may be a part): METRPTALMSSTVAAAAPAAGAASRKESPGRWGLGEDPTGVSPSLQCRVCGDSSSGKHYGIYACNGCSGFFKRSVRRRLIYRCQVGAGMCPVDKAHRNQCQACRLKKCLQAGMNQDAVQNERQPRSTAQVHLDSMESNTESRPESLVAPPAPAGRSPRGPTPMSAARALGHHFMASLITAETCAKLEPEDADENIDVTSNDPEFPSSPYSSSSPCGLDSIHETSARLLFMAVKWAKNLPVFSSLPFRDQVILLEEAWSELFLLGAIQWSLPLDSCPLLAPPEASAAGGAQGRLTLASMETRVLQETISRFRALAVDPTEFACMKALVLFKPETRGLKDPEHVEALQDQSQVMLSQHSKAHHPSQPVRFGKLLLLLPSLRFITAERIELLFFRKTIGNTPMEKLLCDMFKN
NR2E3 ag-2 = activates human photoreceptor nuclear receptor NR2E3; Q9Y5X4; GST-NR2E3/biotin-RetCOR TR-FRET, 1536-well; inhibition of corepressor binding, % at 4.78 µM; 320,000 compounds, 0.12% hits; AID 2300;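 active means percent inhibition above the cutoff of mean plus 3 SD of all tested compounds, set per screening campaign, cut at about 20% in these data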;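 further: 0% = DMSO wells and 100% = biotin wells as full block of FRET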
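Material: NR2E3–RetCOR corepressor complex | Quantity: 1.35 nM GST-tagged NR2E3 final | Schedule: 5 h at 4 °C | Replication: Singlicate compound wells | Reagent: RetCOR corepressor, biotinylated, 7 nM | Controls: Biotin wells as high control, 0.6% DMSO wells as low control | Signal: TR-FRET, Eu(K)-anti-GST donor, streptavidin-D2 acceptor, ex 340, em 617/671 nm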
697 NFkB inh = lowers PMA/ionomycin-induced NF-kB signal in 697 B cells. 697 B-cell NF-kB luciferase reporter, 16 h. inhibition, % at 4 µM. 330,000 compounds, 0.33% hits. AID 435022; in the data active means inhibition above about 35%
NR2E3 agonist cf = confirmation of human NR2E3 nuclear receptor agonists. shares compounds with NR2E3 ag-2. activation (reported as inhibition), % at 3.98 µM. 360 compounds, 39% hits. AID 2379. cell-free NR2E3 corepressor release, TR-FRET, 5 h; in the data active means activation above about 20%
PPARg-NCOR2 ag = counter-screen for NR2E3 agonists: human PPARgamma-NCOR2 interaction agonists; 360 compounds, 45% hits; inhibition, % at 3.98 µM; shares compounds with NR2E3 ag-2; AID 504787; TR-FRET PPARg-NCOR2 coregulator interaction, biochemical; in the data active means inhibition above about 20%;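 further: 0% = DMSO vehicle and 100% = wells without protein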
Starred values were filed as active, the others as inactive; / = not tested or not shown. A selection: hits, their analogues and other compounds. The true share with any hit is near 2.4%.

SMILES	Jurkat NFkB inh	MPTP inh	aDG glyco up	NR2E3 ag-1	NR2E3 ag-2	697 NFkB inh	NR2E3 agonist cf	PPARg-NCOR2 ag
CC[C@H](C)[C@@H](CN[C@H](CCCCNC)CNC)NCC1CCCC1	8	0	0	-21	2	10	/	/
O=C(c1ccc(Cl)c(S(=O)(=O)N2CCc3ccccc32)c1)N1CCN(c2ccccc2O)CC1	8	1	1	0	/	8	/	/
NS(=O)(=O)c1cc(C(=O)NC2CCSc3ccccc32)ccc1Cl (stereo not given)	-5	-1	0	-12	20*	5	7	-2
NS(=O)(=O)c1ccc(NNC(=O)c2ccc(F)cc2F)cc1	-5	1	0	18	6	23	/	/
COc1cc(NC(=O)CCc2c(C)nc3nc(C)nn3c2C)cc(OC)c1	-6	1	0	-23	0	-8	/	/
O=C(Nc1nnc(SCc2ccccc2F)s1)C1=COCCO1	-7	-1	0	-159	3	-33	/	/
COc1cccc(-c2noc(-c3cccnc3)n2)c1	-90	0	0	-108	-2	-155	/	/
O=C(C1=C(O)C(=O)N(CCc2ccccc2)C1c1ccncc1)c1cc2ccccc2o1 (stereo not given)	6	0	0	-9	34*	4	31*	31*
O=C(O)CCC(=O)N1CCN(c2nc(-c3ccccc3Cl)c3cc(Br)ccc3n2)CC1	1	5	0	-12	24*	8	15	16
O=C(C1=C(O)C(=O)N(CCN2CCOCC2)C1c1cccc(Br)c1)c1cc2ccccc2o1 (stereo not given)	12	-2	0	-21	35*	1	52*	57*
COc1ccc(Br)cc1CN1CCN(C(=O)c2ccco2)CC1	13	0	0	-14	-1	-9	/	/
Cc1cccc(N2CCN(C(=O)CCCCCn3c(=S)[nH]c4ccc(N5CCOCC5)cc4c3=O)CC2)c1C	-10	0	1	-11	-1	-54	/	/
CCc1cc2cc3c(cc2nc1SCC(=O)Nc1cc(C)on1)OCO3	-7	-1	0	-14	23*	3	51*	62*
N#CC(=C=[N-])C1=C(C#N)C(c2ccccc2F)C([n+]2ccccc2)C(O)(C2CC2)N1 (stereo not given)	9	-2	0	-14	29*	31	-7	3
Fc1ccc(Nc2nc3ccccc3s2)cc1	-94	0	0	-102	3	-55	/	/
CC1CCCN(C(=O)C(=O)c2cn(CC(=O)N3CCCCCC3)c3ccccc23)C1 (stereo not given)	-1	-1	0	-2	4	-6	/	/
O=C(C1=C(O)C(=O)N(CCCN2CCOCC2)C1c1ccccn1)c1cc2ccccc2o1 (stereo not given)	17	0	0	-8	34*	4	16	22*
CN(C)CCN1C(=O)C(O)=C(C(=O)c2cc3ccccc3o2)C1c1cccc(Br)c1 (stereo not given)	-9	0	0	-3	36*	28	36*	34*
COc1cccc2cc(C(=O)C3=C(O)C(=O)N(CCN4CCOCC4)C3c3cccs3)oc12 (stereo not given)	0	0	0	5	24*	8	21*	18
O=C(C1=C(O)C(=O)N(CCN2CCOCC2)C1c1ccc(F)cc1)c1cc2ccccc2o1 (stereo not given)	2	-2	-1	-3	27*	4	31*	32*
CCOc1ccc(OCC)c(NC(=O)CN2CCN(c3cccc(C)c3)CC2)c1	20	1	0	-24	-4	7	/	/
Cc1nc2ccccc2nc1SCC(=O)N1CCC(C)CC1	13	17	1	15	22*	-7	13	16
C=C(C)CSc1cc(C)nc2c(-c3ccccc3)c(C)nn12	-15	4	0	-11	-1	-21	/	/
CN(C)C(=O)CCCCCCCCC(=O)N(C)C	-5	1	0	-34	2	8	/	/
CC(=O)Nc1ccc(NC(=O)COC(=O)c2cc(S(=O)(=O)N3CCCC3)ccc2O)cc1	9	0	0	-35	/	13	/	/
SMILES	Jurkat NFkB inh	MPTP inh	aDG glyco up	NR2E3 ag-1	NR2E3 ag-2	697 NFkB inh	NR2E3 agonist cf	PPARg-NCOR2 ag
COc1ccc(-c2noc(-c3ccc(Br)o3)n2)cc1	-138	0	0	-42	0	-154	/	/
CS(=O)(=O)N(CC(=O)NCc1cccnc1)C1CCCCC1	-2	-4	0	1	-4	24	/	/
COc1ccc2nc(NC(=O)c3ccc(F)cc3)sc2c1	-109	3	0	-155	0	-164	/	/
Cc1cccc[n+]1C1C(c2ccccc2)C(C#N)=C(C(=C=[N-])C#N)NC1(O)C1CC1 (stereo not given)	8	3	2	-18	43*	22	5	30*
Fc1cccc(NC(=S)NNc2ccccc2)c1	-19	1	0	-25	-3	-25	/	/
CCN(CC)CCN1C(=O)C(O)=C(C(=O)c2cc3ccccc3o2)C1c1cccnc1 (stereo not given)	5	-2	0	-27	28*	-19	27*	28*
COc1ccc(/C=N/NC(=O)C(=O)N2CCN(c3ccccc3OC)CC2)cc1	7	1	0	-19	30*	-16	-6	-9
Cc1cccc(C)c1NC(=O)COC(=O)c1cc(S(=O)(=O)Nc2ccc(Cl)cc2)ccc1O	11	0	0	-3	/	13	/	/
N#C/C(=C\c1cccnc1)c1ccccc1[N+](=O)[O-]	-20	-3	0	1	0	-14	/	/
CC1CCCN(C(=O)CSc2cnc3ccccc3n2)C1 (stereo not given)	-25	0	0	-56	48*	-35	14	11
